The results in this text go back to ChEMBL document CHEMBL1641573, “3-[(Imidazolidin-2-yl)imino]indazole ligands with selectivity for the α(2)-adrenoceptor compared to the imidazoline I(1) receptor” (Bioorg Med Chem, 2011).

Molecules are shown by their SMILES.

In assay [1] the target is T1, Adrenergic receptor alpha-1 (Rattus norvegicus, UniProt P15823+P23944+P43140).
T1 sequence (P15823 whole entry): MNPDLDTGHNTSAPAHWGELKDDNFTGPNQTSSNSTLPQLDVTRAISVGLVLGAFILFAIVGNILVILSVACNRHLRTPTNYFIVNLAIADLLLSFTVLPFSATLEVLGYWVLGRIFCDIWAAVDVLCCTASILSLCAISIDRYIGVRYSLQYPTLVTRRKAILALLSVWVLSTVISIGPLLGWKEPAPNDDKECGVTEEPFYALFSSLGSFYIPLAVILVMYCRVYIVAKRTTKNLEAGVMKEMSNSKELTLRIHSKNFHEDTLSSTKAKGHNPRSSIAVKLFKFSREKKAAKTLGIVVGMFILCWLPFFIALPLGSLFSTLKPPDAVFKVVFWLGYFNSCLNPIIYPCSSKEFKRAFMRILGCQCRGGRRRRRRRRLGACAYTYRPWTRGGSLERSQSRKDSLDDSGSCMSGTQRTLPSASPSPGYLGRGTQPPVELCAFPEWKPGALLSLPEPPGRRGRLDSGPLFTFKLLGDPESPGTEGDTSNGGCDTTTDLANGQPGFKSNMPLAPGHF
T1 sequence (P23944 whole entry): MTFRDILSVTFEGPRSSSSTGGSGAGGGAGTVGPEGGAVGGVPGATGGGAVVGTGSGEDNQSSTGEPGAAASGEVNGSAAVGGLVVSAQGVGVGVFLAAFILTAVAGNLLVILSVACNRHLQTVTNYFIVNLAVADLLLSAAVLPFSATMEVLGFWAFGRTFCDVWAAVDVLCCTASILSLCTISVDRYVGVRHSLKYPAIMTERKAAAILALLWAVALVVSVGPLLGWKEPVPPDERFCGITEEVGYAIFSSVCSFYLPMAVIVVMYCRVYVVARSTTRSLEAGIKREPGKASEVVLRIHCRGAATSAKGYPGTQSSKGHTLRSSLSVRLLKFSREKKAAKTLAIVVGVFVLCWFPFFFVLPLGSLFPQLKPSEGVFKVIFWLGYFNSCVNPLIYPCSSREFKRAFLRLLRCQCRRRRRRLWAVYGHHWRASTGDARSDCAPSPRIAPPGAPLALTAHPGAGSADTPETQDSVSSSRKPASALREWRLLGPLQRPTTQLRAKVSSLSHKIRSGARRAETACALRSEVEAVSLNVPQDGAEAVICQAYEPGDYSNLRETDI
T1 sequence (P43140 whole entry): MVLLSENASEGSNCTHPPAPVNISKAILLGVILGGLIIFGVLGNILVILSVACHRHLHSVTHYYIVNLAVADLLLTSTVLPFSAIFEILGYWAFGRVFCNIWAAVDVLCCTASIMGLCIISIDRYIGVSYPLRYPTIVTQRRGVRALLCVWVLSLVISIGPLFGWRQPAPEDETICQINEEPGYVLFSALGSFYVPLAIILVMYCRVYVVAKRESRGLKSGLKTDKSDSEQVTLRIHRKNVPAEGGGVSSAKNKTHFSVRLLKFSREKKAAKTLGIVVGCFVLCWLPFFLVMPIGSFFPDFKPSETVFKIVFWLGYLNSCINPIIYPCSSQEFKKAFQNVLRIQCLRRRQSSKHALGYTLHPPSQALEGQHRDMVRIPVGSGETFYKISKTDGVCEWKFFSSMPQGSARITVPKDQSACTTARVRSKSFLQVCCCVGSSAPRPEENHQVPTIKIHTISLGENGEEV
Put plainly: Displacement of [3H]prazosin from alpha1 adrenergic receptor in Sprague-Dawley rat brain membrane after 45 mins by liquid scintillation counting. The format is cell membranes. In outline: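 Crude P2 brain membranes from male Sprague–Dawley rats (0.2–0.3 mg protein) incubated with 11 concentrations (0.01 nM–100 µM) and 1 nM of [3H]2BFI (I2), [3H]prazosin (α1) or [3H]RX821002 (α2), at room temperature in triplicate. Non-specific binding: BU224, phenylephrine or rauwolscine. Filtration, scintillation counting, Ki by Cheng–Prusoff from 3–4 experiments.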
A general note: In a radioligand displacement assay an active substance lowers the binding of a labelled ligand.

Assay [2] concerns Rattus norvegicus. Put plainly: Cardioprotectant activity in Wistar rat assessed as change in heart rate at 1 mg/kg, iv. Format: functional.
In assay [3] the test system is Rattus norvegicus. Put plainly: Cardioprotectant activity in Wistar rat assessed as change in heart rate at 0.1 mg/kg, iv. The format is functional.

Usually Ki stands for the dissociation constant of the complex between target and ligand, obtained from inhibition or displacement. For `Cl.Clc1cccc2[nH]nc(N=C3NCCN3)c12`, in assay [1], the Ki is 69.3 nM. Further, the Activity is on record as -68 bpm with Rattus norvegicus [2] and -40 bpm in the assay on Rattus norvegicus [3].
On the same counts, the results for `Cc1cccc2[nH]nc(N=C3NCCN3)c12.Cl` are 46.5 nM, -155 bpm and -132 bpm.
In assay [1], `Cl.Clc1cccc2c(N=C3NCCN3)n[nH]c12` displayed a Ki of 684 nM. In addition, the Activity is recorded as -117 bpm with Rattus norvegicus [2] and -92 bpm in the assay on Rattus norvegicus [3].
